Assay results from PMC6931074 (Journal of Pharmaceutical Analysis, 2018).
Read-outs that look alike come from different tables or passages of the source.

Experiments:
[1] = format: physicochemical
Method in brief: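 Test compound stock (0.75 mg/mL in N,N-dimethylformamide) was diluted to 150 μg/mL in phosphate buffers (pH 1.85–10.97, set at 25 °C). Solutions in glass tubes were held in a thermostat bath at 25, 37, 60, 80 or 100 °C. Aliquots were taken at 0–24 h, ice-quenched, diluted tenfold in methanol, filtered (0.22 µm) and run by C18 RP-HPLC (UV 396 nm). Half-life = ln2/k; activation parameters came from Arrhenius relationship.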

Influence of irradiation = format: physicochemical; settings: solution under indirect daylight at room temperature, after 15 min
Method in brief: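 A 150 μg/mL test compound solution was exposed to daylight at 25 °C, alongside a light-shielded control. Content was measured by C18 RP-HPLC using acetonitrile–phosphate buffer (35:65, pH 6.5) at 1 mL/min, 30 °C, with UV detection at 396 nm.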

[2] = cited from earlier work
Influence of oxidation = format: physicochemical; settings: H2O2 3%, 10% and 30%
Method in brief: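 Test compound solutions (150 μg/mL) containing 3%, 10% or 30% H₂O₂ were incubated at 25 °C. Samples taken at 0, 2, 5, 10, 20 and 30 min were ice-quenched, diluted tenfold with methanol, filtered (0.22 µm) and quantified by isocratic C18 RP-HPLC (UV 396 nm). Rate constants were derived from plots of ln(Ct/C0) against time.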

SMILES: CC(/C=C1\SC(=S)N(CC(=O)O)C1=O)=C\c1ccccc1 [epalrestat, 5-[(1Z,2E)− 2-methyl-3-phenylpropenylidene]-4-oxo-2-thioxo-3-thiazolidie acetic acid]
- pH of maximum stability ([1]; 25 °C, pH 1.85 to 10.97): ~10.97
- half-life at 150 μg/mL ([1]; aqueous phosphate buffer, pH 1.85, half-time (t1/2), pH 1.85, 25 °C): 43.3 h
- half-life at 150 μg/mL ([1]; aqueous phosphate buffer, pH 1.85, half-time (t1/2), pH 1.85, 37 °C): 33.6 h
- half-life at 150 μg/mL ([1]; aqueous phosphate buffer, pH 1.85, half-time (t1/2), pH 1.85, 60 °C): 29.6 h
- half-life at 150 μg/mL ([1]; aqueous phosphate buffer, pH 1.85, half-time (t1/2), pH 1.85, 80 °C): 24.6 h
- half-life at 150 μg/mL ([1]; aqueous phosphate buffer, pH 1.85, half-time (t1/2), pH 1.85, 100 °C): 10.6 h
- half-life at 150 μg/mL ([1]; aqueous phosphate buffer, pH 3.13, half-time (t1/2), pH 3.13, 25 °C): 43.6 h
- half-life at 150 μg/mL ([1]; aqueous phosphate buffer, pH 3.13, half-time (t1/2), pH 3.13, 37 °C): 35.7 h
- half-life at 150 μg/mL ([1]; aqueous phosphate buffer, pH 3.13, half-time (t1/2), pH 3.13, 60 °C): 33.6 h
- half-life at 150 μg/mL ([1]; aqueous phosphate buffer, pH 3.13, half-time (t1/2), pH 3.13, 80 °C): 23.3 h
- half-life at 150 μg/mL ([1]; aqueous phosphate buffer, pH 3.13, half-time (t1/2), pH 3.13, 100 °C): 11.1 h
- half-life at 150 μg/mL ([1]; aqueous phosphate buffer, pH 5, half-time (t1/2), pH 5.00, 25 °C): 116 h
- half-life at 150 μg/mL ([1]; aqueous phosphate buffer, pH 5, half-time (t1/2), pH 5.00, 37 °C): 60.3 h
- half-life at 150 μg/mL ([1]; aqueous phosphate buffer, pH 5, half-time (t1/2), pH 5.00, 60 °C): 36.3 h
- half-life at 150 μg/mL ([1]; aqueous phosphate buffer, pH 5, half-time (t1/2), pH 5.00, 80 °C): 22.9 h
- half-life at 150 μg/mL ([1]; aqueous phosphate buffer, pH 5, half-time (t1/2), pH 5.00, 100 °C): 9.67 h
- △H^‡ (enthalpy of activation) ([1]; pH 1.85): 2.806 kcal/mol
- △S^‡ (entropy of activation) ([1]; pH 1.85): −647.95 J/K/mol
- Rate constant (k) ([1]; pH 1.85, 25 °C): 0.0160 h⁻¹
- Rate constant (k) ([1]; pH 1.85, 37 °C): 0.0206 h⁻¹
- Rate constant (k) ([1]; pH 1.85, 60 °C): 0.0234 h⁻¹
- Rate constant (k) ([1]; pH 1.85, 80 °C): 0.0282 h⁻¹
- Rate constant (k) ([1]; pH 1.85, 100 °C): 0.0655 h⁻¹
- Ea (activation energy) ([1]; pH 1.85, Arrhenius plot 25–100 °C): 3.468 kcal/mol
- △H^‡ (enthalpy of activation) ([1]; pH 3.13): 2.885 kcal/mol
- △S^‡ (entropy of activation) ([1]; pH 3.13): −646.94 J/K/mol
- Rate constant (k) ([1]; pH 3.13, 25 °C): 0.0159 h⁻¹
- Rate constant (k) ([1]; pH 3.13, 37 °C): 0.0194 h⁻¹
- Rate constant (k) ([1]; pH 3.13, 60 °C): 0.0206 h⁻¹
- Rate constant (k) ([1]; pH 3.13, 80 °C): 0.0297 h⁻¹
- Rate constant (k) ([1]; pH 3.13, 100 °C): 0.0627 h⁻¹
- Ea (activation energy) ([1]; pH 3.13, Arrhenius plot 25–100 °C): 3.549 kcal/mol
- △H^‡ (enthalpy of activation) ([1]; pH 5.00): 6.03 kcal/mol
- △S^‡ (entropy of activation) ([1]; pH 5.00): −607.24 J/K/mol
- Rate constant (k) ([1]; pH 5.00, 25 °C): 0.0060 h⁻¹
- Rate constant (k) ([1]; pH 5.00, 37 °C): 0.0115 h⁻¹
- Rate constant (k) ([1]; pH 5.00, 60 °C): 0.0191 h⁻¹
- Rate constant (k) ([1]; pH 5.00, 80 °C): 0.0302 h⁻¹
- Rate constant (k) ([1]; pH 5.00, 100 °C): 0.0717 h⁻¹
- Ea (activation energy) ([1]; pH 5.00, Arrhenius plot 25–100 °C): 6.692 kcal/mol
- △H^‡ (enthalpy of activation) ([1]; pH 7.10): 6.217 kcal/mol
- △S^‡ (entropy of activation) ([1]; pH 7.10): −604.87 J/K/mol
- Rate constant (k) ([1]; pH 7.10, 25 °C): 0.0043 h⁻¹
- Rate constant (k) ([1]; pH 7.10, 37 °C): 0.0153 h⁻¹
- Rate constant (k) ([1]; pH 7.10, 60 °C): 0.0195 h⁻¹
- Rate constant (k) ([1]; pH 7.10, 80 °C): 0.0280 h⁻¹
- Rate constant (k) ([1]; pH 7.10, 100 °C): 0.0695 h⁻¹
- Ea (activation energy) ([1]; pH 7.10, Arrhenius plot 25–100 °C): 6.879 kcal/mol
- △H^‡ (enthalpy of activation) ([1]; pH 9.08): 7.012 kcal/mol
- △S^‡ (entropy of activation) ([1]; pH 9.08): −594.83 J/K/mol
- Rate constant (k) ([1]; pH 9.08, 25 °C): 0.0033 h⁻¹
- Rate constant (k) ([1]; pH 9.08, 37 °C): 0.0122 h⁻¹
- Rate constant (k) ([1]; pH 9.08, 60 °C): 0.0194 h⁻¹
- Rate constant (k) ([1]; pH 9.08, 80 °C): 0.0264 h⁻¹
- Rate constant (k) ([1]; pH 9.08, 100 °C): 0.0690 h⁻¹
- Ea (activation energy) ([1]; pH 9.08, Arrhenius plot 25–100 °C): 7.674 kcal/mol
- △H^‡ (enthalpy of activation) ([1]; pH 10.97): 10.38 kcal/mol
- △S^‡ (entropy of activation) ([1]; pH 10.97): −552.37 J/K/mol
- Rate constant (k) ([1]; pH 10.97, 25 °C): 0.0016 h⁻¹
- shelf-life (t0.9) ([1]; pH 10.97, 25 °C): 65.88
- Rate constant (k) ([1]; pH 10.97, 37 °C): 0.0036 h⁻¹
- shelf-life (t0.9) ([1]; pH 10.97, 37 °C): 29.28
- Rate constant (k) ([1]; pH 10.97, 60 °C): 0.0140 h⁻¹
- shelf-life (t0.9) ([1]; pH 10.97, 60 °C): 7.53
- Rate constant (k) ([1]; pH 10.97, 80 °C): 0.0267 h⁻¹
- shelf-life (t0.9) ([1]; pH 10.97, 80 °C): 3.95
- Rate constant (k) ([1]; pH 10.97, 100 °C): 0.0724 h⁻¹
- shelf-life (t0.9) ([1]; pH 10.97, 100 °C): 1.46
- Ea (activation energy) ([1]; pH 10.97, Arrhenius plot 25–100 °C): 11.04 kcal/mol
- half-life at 150 μg/mL ([1]; phosphate buffer, pH 7.1, half-time (t1/2), pH 7.10, 25 °C): 161 h
- half-life at 150 μg/mL ([1]; phosphate buffer, pH 7.1, half-time (t1/2), pH 7.10, 37 °C): 45.3 h
- half-life at 150 μg/mL ([1]; phosphate buffer, pH 7.1, half-time (t1/2), pH 7.10, 60 °C): 35.5 h
- half-life at 150 μg/mL ([1]; phosphate buffer, pH 7.1, half-time (t1/2), pH 7.10, 80 °C): 24.8 h
- half-life at 150 μg/mL ([1]; phosphate buffer, pH 7.1, half-time (t1/2), pH 7.10, 100 °C): 9.97 h
- half-life at 150 μg/mL ([1]; phosphate buffer, pH 9.08, half-time (t1/2), pH 9.08, 25 °C): 210 h
- half-life at 150 μg/mL ([1]; phosphate buffer, pH 9.08, half-time (t1/2), pH 9.08, 37 °C): 56.8 h
- half-life at 150 μg/mL ([1]; phosphate buffer, pH 9.08, half-time (t1/2), pH 9.08, 60 °C): 35.7 h
- half-life at 150 μg/mL ([1]; phosphate buffer, pH 9.08, half-time (t1/2), pH 9.08, 80 °C): 26.2 h
- half-life at 150 μg/mL ([1]; phosphate buffer, pH 9.08, half-time (t1/2), pH 9.08, 100 °C): 10 h
- half-life at 150 μg/mL ([1]; phosphate buffer, pH 10.97, half-time (t1/2), pH 10.97, 25 °C): 433 h
- half-life at 150 μg/mL ([1]; phosphate buffer, pH 10.97, half-time (t1/2), pH 10.97, 37 °C): 192 h
- half-life at 150 μg/mL ([1]; phosphate buffer, pH 10.97, half-time (t1/2), pH 10.97, 60 °C): 49.5 h
- half-life at 150 μg/mL ([1]; phosphate buffer, pH 10.97, half-time (t1/2), pH 10.97, 80 °C): 26 h
- half-life at 150 μg/mL ([1]; phosphate buffer, pH 10.97, half-time (t1/2), pH 10.97, 100 °C): 9.57 h
- reaction order of degradation ([1]; plot of ln(Ct/C0) against time, all degradation conditions): first-order
- content of epalrestat relative to that protected from light (Influence of irradiation): a third
- behaviour of epalrestat powder on exposure to light [2]: gradually fades in color and decomposes on exposure to light
- stability under oxidation conditions (Influence of oxidation): extremely unstable
